Calls of active or inactive are those of the source. No cut-off for these calls is given here.
What was measured:
[1] = target: Receptor-type tyrosine-protein kinase FLT3 (Homo sapiens, UniProt P36888); experiment: Inhibition of FLT3 (unknown origin) assessed as [33P] incorporation in substrate by TopCount microplate scintillation counting analysis
[2] = Oral bioavailability in Sprague-Dawley rat at 20 mg/kg compound formulated with 1% methylcellulose in water by LC-MS/MS analysis; type: ADME, organism-based; conditions: in vivo
How it was run: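 Male Sprague–Dawley rats, n = 3. Blood drawn by preimplanted catheter over 24 h; plasma separated at 4 °C and deproteinated with acetonitrile. Drug measured by LC–MS/MS; parameters obtained by noncompartmental analysis.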

[3] = target: Epidermal growth factor receptor (Homo sapiens, UniProt P00533); experiment: Inhibition of EGFR (unknown origin) assessed as [33P] incorporation in substrate by TopCount microplate scintillation counting analysis
[4] = Growth inhibition of human Hep3B cells; type: functional, Hep 3B2
[5] = Growth inhibition of human RPTEC cells; type: cell-based
[6] = target: Serine/threonine-protein kinase B-raf (Homo sapiens, UniProt P15056, V600E); experiment: Inhibition of B-Raf V600E mutant (unknown origin) assessed as [33P] incorporation in substrate by TopCount microplate scintillation counting analysis
Chain of Serine/threonine-protein kinase B-raf (P15056 2-766 V600E limits assumed): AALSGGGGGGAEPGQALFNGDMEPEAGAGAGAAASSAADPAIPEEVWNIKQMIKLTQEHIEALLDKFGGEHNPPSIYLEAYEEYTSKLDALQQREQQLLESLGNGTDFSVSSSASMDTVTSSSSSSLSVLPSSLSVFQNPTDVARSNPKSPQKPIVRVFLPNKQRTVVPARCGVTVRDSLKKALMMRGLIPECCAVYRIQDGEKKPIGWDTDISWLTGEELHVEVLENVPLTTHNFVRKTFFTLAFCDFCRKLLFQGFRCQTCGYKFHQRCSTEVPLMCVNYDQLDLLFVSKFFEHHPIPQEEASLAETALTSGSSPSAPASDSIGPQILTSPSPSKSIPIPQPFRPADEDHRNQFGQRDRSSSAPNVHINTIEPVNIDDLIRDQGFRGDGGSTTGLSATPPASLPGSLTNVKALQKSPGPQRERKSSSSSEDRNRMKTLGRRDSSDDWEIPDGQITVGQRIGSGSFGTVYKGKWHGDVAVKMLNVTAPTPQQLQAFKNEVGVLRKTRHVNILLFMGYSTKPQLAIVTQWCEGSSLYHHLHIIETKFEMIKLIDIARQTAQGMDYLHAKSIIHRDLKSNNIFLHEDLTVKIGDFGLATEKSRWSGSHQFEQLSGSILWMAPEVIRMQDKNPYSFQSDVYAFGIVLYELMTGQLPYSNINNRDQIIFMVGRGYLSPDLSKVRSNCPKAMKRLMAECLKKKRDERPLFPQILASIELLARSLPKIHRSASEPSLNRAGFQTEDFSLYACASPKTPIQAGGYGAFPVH

MDA-MB-468 [7] = experiment: Induction of mitotic abnormalities in human MDA-MB-468 cells assessed as proportion of cells displaying chromosomal misalignment at 1000 nM after 48 hrs by immunofluorescent staining based microscopy (reference value: 21.4%); type: functional
MDA-MB-468 [8] = experiment: Induction of mitotic abnormalities in human MDA-MB-468 cells assessed as proportion of cells displaying multipolar spindles at 10 nM after 48 hrs by immunofluorescent staining based microscopy (reference value: […]); type: functional
K562 = experiment: Antiproliferative activity against human K562 cells assessed as cell viability after 96 hrs by CellTiter96 assay; type: functional, cell-based; conditions: K562, 96 h
[9] = target: Phosphatidylinositol 4,5-bisphosphate 3-kinase catalytic subunit alpha isoform (Homo sapiens, UniProt P42336); experiment: Inhibition of PI3K alpha (unknown origin) assessed as [33P] incorporation in substrate by TopCount microplate scintillation counting analysis
[10] = target: Insulin-like growth factor 1 receptor (Homo sapiens, UniProt P08069); experiment: Inhibition of IGF-1R (unknown origin) assessed as [33P] incorporation in substrate by TopCount microplate scintillation counting analysis
Chain of Insulin-like growth factor 1 receptor (P08069 31-736 limits assumed): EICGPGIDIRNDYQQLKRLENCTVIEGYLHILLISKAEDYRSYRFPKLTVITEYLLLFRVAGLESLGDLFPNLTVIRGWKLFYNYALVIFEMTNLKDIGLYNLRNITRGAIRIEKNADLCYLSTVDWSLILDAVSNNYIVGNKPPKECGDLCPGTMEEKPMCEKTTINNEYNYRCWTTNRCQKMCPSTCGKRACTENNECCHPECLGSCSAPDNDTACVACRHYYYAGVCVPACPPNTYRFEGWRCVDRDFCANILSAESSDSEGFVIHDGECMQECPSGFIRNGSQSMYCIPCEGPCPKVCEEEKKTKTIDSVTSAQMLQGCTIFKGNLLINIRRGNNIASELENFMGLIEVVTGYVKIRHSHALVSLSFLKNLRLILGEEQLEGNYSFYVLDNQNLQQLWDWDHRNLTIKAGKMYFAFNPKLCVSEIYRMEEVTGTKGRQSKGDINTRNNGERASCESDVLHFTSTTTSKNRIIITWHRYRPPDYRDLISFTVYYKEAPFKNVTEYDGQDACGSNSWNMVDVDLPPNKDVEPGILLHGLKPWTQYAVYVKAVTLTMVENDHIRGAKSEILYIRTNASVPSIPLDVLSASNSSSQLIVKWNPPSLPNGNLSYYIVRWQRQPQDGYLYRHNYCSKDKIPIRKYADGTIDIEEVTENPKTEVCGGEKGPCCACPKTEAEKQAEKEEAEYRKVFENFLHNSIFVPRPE
Chain of Insulin-like growth factor 1 receptor (P08069 741-1367 limits assumed): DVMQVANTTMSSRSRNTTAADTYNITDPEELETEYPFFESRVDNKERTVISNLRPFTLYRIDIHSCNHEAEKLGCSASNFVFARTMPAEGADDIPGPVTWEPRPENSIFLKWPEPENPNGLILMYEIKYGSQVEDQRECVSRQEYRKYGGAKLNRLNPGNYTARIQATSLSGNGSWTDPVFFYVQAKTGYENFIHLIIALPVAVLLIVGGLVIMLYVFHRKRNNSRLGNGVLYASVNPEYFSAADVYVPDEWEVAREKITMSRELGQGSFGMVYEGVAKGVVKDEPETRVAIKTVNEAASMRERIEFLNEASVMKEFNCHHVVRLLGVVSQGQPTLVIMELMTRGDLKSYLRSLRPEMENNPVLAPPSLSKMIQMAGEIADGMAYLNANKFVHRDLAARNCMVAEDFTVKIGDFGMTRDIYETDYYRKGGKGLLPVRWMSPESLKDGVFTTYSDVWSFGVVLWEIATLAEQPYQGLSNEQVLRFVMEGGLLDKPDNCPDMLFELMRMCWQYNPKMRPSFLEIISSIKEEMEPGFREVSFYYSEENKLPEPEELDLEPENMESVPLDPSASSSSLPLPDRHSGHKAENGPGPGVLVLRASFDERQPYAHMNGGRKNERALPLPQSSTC

[11] = target: Cyclin-dependent kinase 1/cyclin B1 (Homo sapiens, UniProt P06493); experiment: Inhibition of Cdk1/cyclin B (unknown origin) assessed as [33P] incorporation in substrate by TopCount microplate scintillation counting analysis; type: protein-complex assay
Chain of Cyclin-dependent kinase 1/cyclin B1 (P06493 whole entry, canonical isoform): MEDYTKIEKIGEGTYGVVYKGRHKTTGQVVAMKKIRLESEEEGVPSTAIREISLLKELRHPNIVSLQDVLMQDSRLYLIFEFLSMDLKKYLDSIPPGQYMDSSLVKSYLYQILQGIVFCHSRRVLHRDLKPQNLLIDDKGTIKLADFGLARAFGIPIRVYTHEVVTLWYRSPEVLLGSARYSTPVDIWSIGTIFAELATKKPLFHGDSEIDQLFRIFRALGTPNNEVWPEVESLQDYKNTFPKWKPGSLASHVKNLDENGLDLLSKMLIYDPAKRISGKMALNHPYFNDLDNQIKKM
Chain of Cyclin-dependent kinase 1/cyclin B1 (P14635 whole entry, further chain, canonical isoform): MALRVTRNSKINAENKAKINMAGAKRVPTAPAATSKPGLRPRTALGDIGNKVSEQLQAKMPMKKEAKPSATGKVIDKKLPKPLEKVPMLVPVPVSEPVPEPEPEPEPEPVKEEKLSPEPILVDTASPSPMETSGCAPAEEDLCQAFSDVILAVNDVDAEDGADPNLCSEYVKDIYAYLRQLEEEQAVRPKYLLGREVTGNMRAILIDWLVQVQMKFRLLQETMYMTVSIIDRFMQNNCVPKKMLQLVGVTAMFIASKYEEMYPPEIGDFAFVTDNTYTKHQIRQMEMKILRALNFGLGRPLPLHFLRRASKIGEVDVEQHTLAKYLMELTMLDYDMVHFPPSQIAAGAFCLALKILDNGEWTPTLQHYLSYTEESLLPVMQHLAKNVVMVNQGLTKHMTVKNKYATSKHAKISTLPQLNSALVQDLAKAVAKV

[12] = target: Phosphatidylinositol 4,5-bisphosphate 3-kinase catalytic subunit beta isoform (Homo sapiens, UniProt P42338); experiment: Inhibition of PI3K beta (unknown origin) assessed as [33P] incorporation in substrate by TopCount microplate scintillation counting analysis
Chain of Phosphatidylinositol 4,5-bisphosphate 3-kinase catalytic subunit beta isoform (P42338 whole entry, canonical isoform): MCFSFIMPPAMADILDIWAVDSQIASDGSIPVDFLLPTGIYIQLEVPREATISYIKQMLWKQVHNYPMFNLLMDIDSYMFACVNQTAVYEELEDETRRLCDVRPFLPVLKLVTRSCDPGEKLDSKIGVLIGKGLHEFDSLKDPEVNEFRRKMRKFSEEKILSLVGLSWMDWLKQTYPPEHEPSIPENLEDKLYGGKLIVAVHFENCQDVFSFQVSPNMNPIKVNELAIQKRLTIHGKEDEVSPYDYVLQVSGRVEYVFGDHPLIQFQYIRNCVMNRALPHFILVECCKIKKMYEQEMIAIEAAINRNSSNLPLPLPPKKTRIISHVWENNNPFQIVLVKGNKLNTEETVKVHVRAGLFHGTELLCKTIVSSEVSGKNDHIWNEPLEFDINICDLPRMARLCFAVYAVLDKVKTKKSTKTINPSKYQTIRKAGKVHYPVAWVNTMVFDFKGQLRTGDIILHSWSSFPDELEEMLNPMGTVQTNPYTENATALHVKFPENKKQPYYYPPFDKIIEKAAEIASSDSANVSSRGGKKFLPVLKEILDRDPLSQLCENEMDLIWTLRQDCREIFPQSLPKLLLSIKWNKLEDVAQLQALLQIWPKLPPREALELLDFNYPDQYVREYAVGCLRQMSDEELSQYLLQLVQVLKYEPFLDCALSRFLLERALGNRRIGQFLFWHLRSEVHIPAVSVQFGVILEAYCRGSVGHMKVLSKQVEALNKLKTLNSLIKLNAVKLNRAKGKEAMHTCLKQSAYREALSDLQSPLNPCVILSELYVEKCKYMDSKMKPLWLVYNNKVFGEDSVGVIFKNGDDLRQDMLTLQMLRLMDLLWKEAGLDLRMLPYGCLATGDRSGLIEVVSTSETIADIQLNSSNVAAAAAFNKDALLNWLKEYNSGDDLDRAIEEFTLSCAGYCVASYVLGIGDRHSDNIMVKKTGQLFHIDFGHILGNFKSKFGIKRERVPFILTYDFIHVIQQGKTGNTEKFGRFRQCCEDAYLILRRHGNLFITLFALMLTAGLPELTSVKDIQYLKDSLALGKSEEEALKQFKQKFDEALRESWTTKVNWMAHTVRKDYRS

MDA-MB-231 [13] = experiment: Growth inhibition of human MDA-MB-231 cells; type: functional
MDA-MB-468 [14] = experiment: Induction of mitotic abnormalities in human MDA-MB-468 cells assessed as proportion of cells displaying multipolar spindles at 1000 nM after 48 hrs by immunofluorescent staining based microscopy (reference value: […]); type: functional
Mus musculus = experiment: Toxicity in BALB/c nu/nu mouse xenografted with human MDA-MB-231 cells assessed as body weight loss at 20 mg/kg, iv qd for 28 days; type: organism-based; design: dose 20 mg/kg, route intravenous; conditions: in vivo, 672 h
How it was run: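 Female BALB/c nu/nu mice, 5–8 weeks old, implanted subcutaneously in the right flank with 1 × 10⁷ MDA-MB-231 cells in matrigel. Treatment began at about 100 mm³ tumor volume; 5 mice per group. Dosing for 28 days: IV 20 mg/kg once daily or PO 150 mg/kg twice daily, in 5% DMSO/10% Cremophor in H₂O; vehicle controls included. Body weight and tumor size (caliper) recorded every 2 days.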

MDA-MB-231 [15] = experiment: Antiproliferative activity against human MDA-MB-231 cells assessed as cell viability after 96 hrs by CellTiter96 assay; type: functional, cell-based; conditions: MDA-MB-231, 96 h
[16] = target: T1, Kinetochore protein NDC80 homolog (Homo sapiens) (UniProt O14777); experiment: Inhibition of Hec1/Nek2 interaction in human K562 cells assessed as induction of Nek2 degradation at 10 nM after 24 hrs by western blot analysis; type: cell-based
T1 sequence (whole entry): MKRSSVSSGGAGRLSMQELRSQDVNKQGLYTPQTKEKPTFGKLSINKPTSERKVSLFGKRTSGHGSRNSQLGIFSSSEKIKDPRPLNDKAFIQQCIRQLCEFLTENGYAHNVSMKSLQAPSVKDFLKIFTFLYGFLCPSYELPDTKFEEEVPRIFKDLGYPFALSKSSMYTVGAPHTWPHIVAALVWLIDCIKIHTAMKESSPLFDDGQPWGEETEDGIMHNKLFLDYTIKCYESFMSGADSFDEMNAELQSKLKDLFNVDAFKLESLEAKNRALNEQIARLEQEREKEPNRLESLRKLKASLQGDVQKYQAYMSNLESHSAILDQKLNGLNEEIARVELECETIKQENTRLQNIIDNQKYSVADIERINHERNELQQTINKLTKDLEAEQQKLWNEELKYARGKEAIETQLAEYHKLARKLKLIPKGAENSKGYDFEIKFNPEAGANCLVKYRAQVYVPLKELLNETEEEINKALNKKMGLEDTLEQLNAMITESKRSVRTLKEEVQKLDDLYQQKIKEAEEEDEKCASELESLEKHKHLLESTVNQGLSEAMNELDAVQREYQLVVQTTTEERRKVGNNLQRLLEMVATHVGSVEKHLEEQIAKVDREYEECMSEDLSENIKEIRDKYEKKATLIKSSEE
How it was run: (§1)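 K562 cells exposed to DMSO or to 10, 100 or 1000 nM for 24 h. Nek2 and Hec1 detected by western blot in SDS sample buffer lysates, with actin as loading control and ECL detection.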

HeLa = experiment: Induction of apoptosis in human HeLa cells assessed as increase in cleaved PARP level at 1 uM after 24 to 48 hrs by western blot analysis; type: functional, cell-based
How it was run: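 HeLa cells given 1.0 μM compound, DMSO, or paclitaxel 100 nM for 24 and 48 h. Lysates made in SDS sample buffer, run on SDS-PAGE and transferred to PVDF. Blots probed for cleaved caspase-3, cleaved PARP, Bcl-2, Mcl-1 and XIAP, with actin as loading control, and detected by HRP-linked ECL.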

[17] = target: Mast/stem cell growth factor receptor Kit (Homo sapiens, UniProt P10721); experiment: Inhibition of Kit (unknown origin) assessed as [33P] incorporation in substrate by TopCount microplate scintillation counting analysis
Chain of Mast/stem cell growth factor receptor Kit (P10721 whole entry): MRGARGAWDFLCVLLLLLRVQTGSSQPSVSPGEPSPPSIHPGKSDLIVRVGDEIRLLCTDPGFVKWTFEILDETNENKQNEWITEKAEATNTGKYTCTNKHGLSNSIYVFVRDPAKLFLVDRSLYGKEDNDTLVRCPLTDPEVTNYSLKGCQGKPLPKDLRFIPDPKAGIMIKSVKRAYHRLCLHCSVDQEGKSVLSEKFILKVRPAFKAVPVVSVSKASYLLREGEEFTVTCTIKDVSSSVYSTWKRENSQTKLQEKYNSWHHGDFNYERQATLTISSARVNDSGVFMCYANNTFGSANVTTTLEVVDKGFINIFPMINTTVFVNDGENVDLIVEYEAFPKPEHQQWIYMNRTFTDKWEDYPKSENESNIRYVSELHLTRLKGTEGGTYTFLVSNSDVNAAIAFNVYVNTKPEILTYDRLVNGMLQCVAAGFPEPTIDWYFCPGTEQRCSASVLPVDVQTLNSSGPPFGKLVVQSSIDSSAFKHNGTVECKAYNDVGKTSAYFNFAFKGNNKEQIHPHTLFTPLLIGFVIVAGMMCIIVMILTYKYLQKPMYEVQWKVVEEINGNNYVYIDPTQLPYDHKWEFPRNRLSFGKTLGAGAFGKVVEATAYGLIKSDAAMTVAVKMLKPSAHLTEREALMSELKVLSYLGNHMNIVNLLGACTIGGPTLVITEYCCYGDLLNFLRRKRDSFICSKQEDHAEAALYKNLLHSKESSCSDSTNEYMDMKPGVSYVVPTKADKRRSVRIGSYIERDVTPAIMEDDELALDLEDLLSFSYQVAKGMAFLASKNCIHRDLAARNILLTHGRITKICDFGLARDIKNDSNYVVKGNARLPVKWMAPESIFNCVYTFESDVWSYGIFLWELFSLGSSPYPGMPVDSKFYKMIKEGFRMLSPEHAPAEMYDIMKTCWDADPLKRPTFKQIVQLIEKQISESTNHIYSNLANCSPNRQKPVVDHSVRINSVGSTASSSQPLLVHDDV

[18] = target: T1, Kinetochore protein NDC80 homolog (Homo sapiens); experiment: Inhibition of Hec1/Nek2 interaction in human K562 cells assessed as induction of Nek2 degradation after 24 hrs by western blot analysis; type: cell-based; how it was run: as §1

IC50 [1]: > 10 µM
bioavailability [2]: 4.6%
IC50 [3]: > 10 µM
IC50 [6]: > 10 µM
IC50 (K562): 0.0163 µM
IC50 [9]: > 10 µM
IC50 [10]: > 10 µM
IC50 [11]: > 10 µM
IC50 [12]: > 10 µM
GI50 (MDA-MB-231 [13]): 0.0398 µM
IC50 (MDA-MB-231 [15]): 0.02 µM
Activity [16]: inactive
IC50 [17]: > 10 µM
Activity [18]: Dose-dependent effect
SMILES: COc1ccc(Oc2cc(C)c(-c3csc(NC(=O)c4ccnc(F)c4)n3)c(C)c2)cc1
GI50 [4]: 0.0683 µM
GI50 [5]: > 9 µM
Activity (MDA-MB-468 [7]): 20%
Activity (MDA-MB-468 [8]): 16.9%
Activity (MDA-MB-468 [14]): 46.7%
Activity (Mus musculus): < 5%
Activity (HeLa): Active

— ChEMBL document CHEMBL3259640 (J Med Chem, 2014)
